Test results taken from ChEMBL document CHEMBL1123589, “Phenylpiperazine-based radiopharmaceuticals for brain imaging. 3. Synthesis and evaluation of radioiodinated 1-alkyl-4-phenylpiperazines” (J Med Chem, 1987).

How the values were obtained:
Settings in all cases: in vivo
Rattus norvegicus [1] = assay: The biodistribution of the [125I]-labeled compound in rats after intravenous injection was evaluated in heart at 1.00 hrs; value ranges from 0.08-0.09 (ID.kg/g); format: ADME, organism-based
Summary of the method: (§1)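 Male Sprague-Dawley rats (250–300 g) under ether anesthesia were given an iv injection of no-carrier-added 125I-labelled agent (10–15 μCi in 0.1 mL saline). The agent was iodinated with chloramine-T in acetate buffer and purified by C-18 HPLC. Groups of N = 3 were killed at 0.25, 1 and 4 h. Blood and tissues were weighed and γ-counted. Values are % ID·kg/g, mean (range).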

Rattus norvegicus [2] = assay: The biodistribution of the [125I]-labeled compound in rats after intravenous injection was evaluated in lung at 0.25 hrs; value ranges from 0.52-0.58 (ID.kg/g); format: ADME, organism-based
Summary of the method: (§2)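 Male Sprague-Dawley rats (250–300 g), under ether anesthesia, given 10–15 μCi of the NCA ¹²⁵I-labeled agent iv in 0.1 mL saline. Groups of N = 3 were killed at 0.25, 1 or 4 h. Blood and tissues were removed, weighed and counted in a γ-well scintillation counter. Values are mean % ID·kg/g (range).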

Rattus norvegicus [3] = assay: The biodistribution of the [125I]-labeled compound in rats after intravenous injection was evaluated in blood at 0.25 hrs (ID.kg/g); format: ADME, organism-based; summary of the method: as §1
Rattus norvegicus [4] = assay: The biodistribution of the [125I]-labeled compound in rats after intravenous injection was evaluated in thyroid at 4.00 hrs; value ranges from 14.14-15.81 (ID.kg/g); format: ADME, organism-based, Thyroid gland
Summary of the method: (§3)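 Male Sprague-Dawley rats (250–300 g) under ether anesthesia given iv 0.1 mL saline containing 10–15 μCi of NCA ¹²⁵I-labeled agent (chloramine-T iodination, HPLC-purified). Groups of 3 killed at 0.25, 1 and 4 h. Blood and tissues excised, weighed and γ-counted. Values are mean (range) of % injected dose × body mass (kg) per gram of tissue.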

Rattus norvegicus [5] = assay: The biodistribution of the [125I]-labeled compound in rats after intravenous injection was evaluated in muscle at 1.00 hrs; value ranges from 0.03-0.04 (ID.kg/g); format: ADME, organism-based, Muscle tissue; summary of the method: as §3
Rattus norvegicus [6] = assay: The biodistribution of the [125I]-labeled compound in rats after intravenous injection was evaluated in heart at 4.00 hrs; value ranges from 0.04-0.06 (ID.kg/g); format: ADME, organism-based; summary of the method: as §2
Rattus norvegicus [7] = assay: The biodistribution of the [125I]-labeled compound in rats after intravenous injection was evaluated in brain at 0.25 hrs; value ranges from 0.23-0.25 (ID.kg/g); format: ADME, organism-based; summary of the method: as §1
Rattus norvegicus [8] = assay: The biodistribution of the [125I]-labeled compound in rats after intravenous injection was evaluated in kidney at 0.25 hr; value ranges from 0.28-0.32 (ID.kg/g); format: ADME, organism-based; summary of the method: as §2
Rattus norvegicus [9] = assay: The biodistribution of the [125I]-labeled compound in rats after intravenous injection was evaluated in kidney at 4.00 hrs; value ranges from 0.26-0.35 (ID.kg/g); format: ADME, organism-based; summary of the method: as §2
Rattus norvegicus [10] = assay: The biodistribution of the [125I]-labeled compound in rats after intravenous injection was evaluated in fat at 4.00 hrs; value ranges from 0.07-0.09 (ID.kg/g); format: ADME, organism-based, Adipose tissue; summary of the method: as §1
Rattus norvegicus [11] = assay: The biodistribution of the [125I]-labeled compound in rats after intravenous injection was evaluated in thyroid at 1.00 hrs; value ranges from 2.56-3.24 (ID.kg/g); format: ADME, organism-based, Thyroid gland; summary of the method: as §3
Rattus norvegicus [12] = assay: The biodistribution of the [125I]-labeled compound in rats after intravenous injection was evaluated in liver at 4.00 hrs; value ranges from 0.40-0.61 (ID.kg/g); format: ADME, organism-based; summary of the method: as §2
Rattus norvegicus [13] = assay: The biodistribution of the [125I]-labeled compound in rats after intravenous injection was evaluated in brain at 1.00 hrs; value ranges from 0.14-0.15 (ID.kg/g); format: ADME, organism-based; summary of the method: as §1
Rattus norvegicus [14] = assay: The biodistribution of the [125I]-labeled compound in rats after intravenous injection was evaluated in adrenal at 4.00 hrs; value ranges from 0.20-0.32 (ID.kg/g); format: ADME, organism-based; summary of the method: as §1
Rattus norvegicus [15] = assay: The biodistribution of the [125I]-labeled compound in rats after intravenous injection was evaluated in blood at 1.00 hrs (ID.kg/g); format: ADME, organism-based; summary of the method: as §1
Rattus norvegicus [16] = assay: The biodistribution of the [125I]-labeled compound in rats after intravenous injection was evaluated in adrenal at 0.25 hrs; value ranges from 1.25-1.44 (ID.kg/g); format: ADME, organism-based; summary of the method: as §1
Rattus norvegicus [17] = assay: The biodistribution of the [125I]-labeled compound in rats after intravenous injection was evaluated in lung at 4.00 hrs (ID.kg/g); format: ADME, organism-based; summary of the method: as §2
Rattus norvegicus [18] = assay: The biodistribution of the [125I]-labeled compound in rats after intravenous injection was evaluated in muscle at 4.00 hrs (ID.kg/g); format: ADME, organism-based, Muscle tissue; summary of the method: as §3
Rattus norvegicus [19] = assay: The biodistribution of the [125I]-labeled compound in rats after intravenous injection was evaluated in adrenal at 1.00 hrs; value ranges from 0.84-1.04 (ID.kg/g); format: ADME, organism-based; summary of the method: as §1
Rattus norvegicus [20] = assay: The biodistribution of the [125I]-labeled compound in rats after intravenous injection was evaluated in heart at 0.25 hrs (ID.kg/g); format: ADME, organism-based; summary of the method: as §1
Rattus norvegicus [21] = assay: The biodistribution of the [125I]-labeled compound in rats after intravenous injection was evaluated in fat at 0.25 hr (ID. kg/g); format: ADME, organism-based, Adipose tissue; summary of the method: as §1
Rattus norvegicus [22] = assay: The biodistribution of the [125I]-labeled compound in rats after intravenous injection was evaluated in kidney at 1.00 hrs; value ranges from 0.26-0.35 (ID.kg/g); format: ADME, organism-based; summary of the method: as §2
Rattus norvegicus [23] = assay: The biodistribution of the [125I]-labeled compound in rats after intravenous injection was evaluated in liver at 0.25 hr; value ranges from 0.69-1.03 (ID.kg/g); format: ADME, organism-based; summary of the method: as §2
Rattus norvegicus [24] = assay: The biodistribution of the [125I]-labeled compound in rats after intravenous injection was evaluated in muscle at 0.25 hrs; value ranges from 0.03-0.04 (ID.kg/g); format: ADME, organism-based, Muscle tissue; summary of the method: as §3
Rattus norvegicus [25] = assay: The biodistribution of the [125I]-labeled compound in rats after intravenous injection was evaluated in blood at 4.00 hrs; value ranges from […]-0.09 (ID.kg/g); format: ADME, organism-based; summary of the method: as §1
Rattus norvegicus [26] = assay: The biodistribution of the [125I]-labeled compound in rats after intravenous injection was evaluated in lung at 1.00 hrs; value ranges from 0.34-0.43 (ID.kg/g); format: ADME, organism-based; summary of the method: as §2
Rattus norvegicus [27] = assay: The biodistribution of the [125I]-labeled compound in rats after intravenous injection was evaluated in thyroid at 0.25 hrs; value ranges from 1.31-2.46( ID.kg/g); format: ADME, organism-based, Thyroid gland; summary of the method: as §3
Rattus norvegicus [28] = assay: The biodistribution of the [125I]-labeled compound in rats after intravenous injection was evaluated in brain at 4.00 hrs; value ranges from 0.04-0.05 (ID.kg/g); format: ADME, organism-based; summary of the method: as §1
Rattus norvegicus [29] = assay: The biodistribution of the [125I]-labeled compound in rats after intravenous injection was evaluated in fat at 1.00 hrs; value ranges from 0.07-0.09 (ID.kg/g); format: ADME, organism-based, Adipose tissue; summary of the method: as §1
Rattus norvegicus [30] = assay: The biodistribution of the [125I]-labeled compound in rats after intravenous injection was evaluated in liver at 1.00 hrs; value ranges from 0.54-0.58 (ID.kg/g); format: ADME, organism-based; summary of the method: as §2

Question: What does the source list for `CCN1CCN(c2ccc(I)cc2)CC1`?
Answer: Biodistribution (Rattus norvegicus [1]): 0.09%; Biodistribution (Rattus norvegicus [2]): 0.58%; Biodistribution (Rattus norvegicus [3]): 0.04 % ID·kg/g; Biodistribution (Rattus norvegicus [4]): 15.81%; Biodistribution (Rattus norvegicus [5]): 0.04%; Biodistribution (Rattus norvegicus [6]): 0.06%; Biodistribution (Rattus norvegicus [7]): 0.25%; Biodistribution (Rattus norvegicus [8]): 0.38%; Biodistribution (Rattus norvegicus [9]): 0.35%; Biodistribution (Rattus norvegicus [10]): 0.09%; Biodistribution (Rattus norvegicus [11]): 3.24%; Biodistribution (Rattus norvegicus [12]): 0.61%; Biodistribution (Rattus norvegicus [13]): 0.16%; Biodistribution (Rattus norvegicus [14]): 0.32%; Biodistribution (Rattus norvegicus [15]): 0.07 % ID·kg/g; Biodistribution (Rattus norvegicus [16]): 1.44%; Biodistribution (Rattus norvegicus [17]): 0.17%; Biodistribution (Rattus norvegicus [18]): 0.02 %ID·kg/g; Biodistribution (Rattus norvegicus [19]): 1.04%; Biodistribution (Rattus norvegicus [20]): 0.1%; Biodistribution (Rattus norvegicus [21]): 0.09 % ID·kg/g; Biodistribution (Rattus norvegicus [22]): 0.35%; Biodistribution (Rattus norvegicus [23]): 1.03%; Biodistribution (Rattus norvegicus [24]): 0.04%; Biodistribution (Rattus norvegicus [25]): 0.09%; Biodistribution (Rattus norvegicus [26]): 0.43%; Biodistribution (Rattus norvegicus [27]): 2.46%; Biodistribution (Rattus norvegicus [28]): 0.05%; Biodistribution (Rattus norvegicus [29]): 0.09%; Biodistribution (Rattus norvegicus [30]): 0.58%
